For data set [1], the system named is Mus musculus. Put plainly: Antinociceptive activity in CD-1 mouse assessed as reduction of formalin-induced inflammatory pain at 100 mg/kg, sc administered 15 mins challenge measured up to 5 mins. It counts as functional, organism-based. Also on record: dose 100 mg/kg.
Data set [2] has as its system Mus musculus. Put plainly: Antinociceptive activity in CD-1 mouse assessed as reduction of formalin-induced inflammatory pain at 100 mg/kg, sc administered 15 mins challenge measured after 10 to 50 mins. It counts as functional, organism-based. Further details: dose 100 mg/kg.
The subject of data set [3] is Mus musculus. Put plainly: Analgesic activity in CD-1 mouse assessed as inhibition of acetic acid-induced writhing response at 100 mg/kg, sc measured after 30 mins. Format: functional, organism-based. Also on record: dose 100 mg/kg. The procedure, abridged:
(§1)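 Female CD-1 mice (25−30 g), dosed sc interscapularly in 2% Tween 80 in water (5 mL/kg), 30 min before ip 0.6% acetic acid (10 mL/kg). Writhes (torso stretches with back arching and leg extension) counted cumulatively over 30 min. Mean ± SEM of 8−12 mice per group versus vehicle, one-way ANOVA with Bonferroni.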

Data set [4] relates to Mus musculus. Put plainly: Antiallodynic activity against capsaicin-induced secondary mechanical pain in CD-1 mouse assessed as paw withdrawal-latency at 100 mg/kg, sc measured after 30 mins post compound administration. Also on record: dose 100 mg/kg. It counts as functional, organism-based. The procedure, abridged: (§2)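 Female CD-1 mice, sc dosing in 2% Tween 80 (5 mL/kg) 30 min before testing. Capsaicin (1 μg in 20 μL 1% DMSO) given ipl; 15 min later a 0.5 g force was applied with an electronic von Frey device ≥5 mm from the injection site toward the toes. Paw withdrawal latency recorded over three trials at 30 s intervals, 50 s cutoff. 8−12 mice per group, two-way ANOVA with Bonferroni.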

The subject of data set [5] is Mus musculus. Put plainly: Neurotoxicity in CD-1 mouse assessed as impairment in motor coordination at 8 mg/kg, sc measured up to 3 hrs by rotarod test. It counts as toxicity, organism-based. Further details: dose 8 mg/kg, route subcutaneous. The following applies: in vivo. Put shortly:
(§3)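 Female CD-1 mice trained three times on an accelerating rotarod (4 to 40 rpm over 5 min) 24 h before testing. Sc dosing in 2% Tween 80; latency to fall (300 s cutoff) recorded just before and 30, 60, 120 and 180 min after injection. 8−12 mice per group, two-way repeated-measures ANOVA with Bonferroni.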

Data set [6] relates to Mus musculus. Put plainly: Neurotoxicity in CD-1 mouse assessed as impairment in motor coordination at 512 mg/kg, sc measured up to 3 hrs by rotarod test. Format: toxicity, organism-based. Also on record: dose 512 mg/kg, route subcutaneous. The following applies: in vivo. Put shortly: as §3
Data set [7] concerns Mus musculus. Put plainly: Antiallodynic activity against capsaicin-induced secondary mechanical pain in sc dosed CD-1 mouse assessed as paw withdrawal-latency measured after 30 mins post compound administration. It counts as functional, organism-based. Put shortly: as §2
Data set [8] concerns Mus musculus. As to the kind of experiment: Antinociceptive activity in CD-1 mouse assessed as reduction of formalin-induced inflammatory pain at 1 % administered topically 15 mins challenge measured after 10 to 50 mins. Format: functional, organism-based. The procedure, abridged:
(§4)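 Female CD-1 mice, unanesthetized and restrained. 0.1 g of a 1% compound-enriched Carbopol gel (1% Carbopol, 2% triethanolamine, 5% propylene glycol) or vehicle gel was spread on the plantar hindpaw, ipsilateral or contralateral, 15 min before intraplantar formalin (20 μL, 5%). Licking/biting time scored for phase 1 (0−5 min) and phase 2 (10−50 min). 8−12 mice per group.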

In data set [9] the test system is Mus musculus. Put plainly: Antinociceptive activity in CD-1 mouse assessed as reduction of formalin-induced inflammatory pain at 1 % administered topically 15 mins challenge measured up to 5 mins. Format: functional, organism-based. Put shortly:
as §4

Data set [10] concerns Mus musculus. As to the kind of experiment: Analgesic activity in CD-1 mouse assessed as inhibition of acetic acid-induced writhing response at 64 to 256 mg/kg, sc measured after 30 mins. Format: functional, organism-based. The procedure, abridged:
as §1

Data set [11] relates to Mus musculus. Put plainly: Antiallodynic activity against capsaicin-induced secondary mechanical pain in CD-1 mouse assessed as paw withdrawal-latency at 64 mg/kg, sc measured after 30 mins post compound administration. It counts as functional, organism-based. Further details: dose 64 mg/kg. The procedure, abridged: as §2
For data set [12], the system named is Mus musculus. Put plainly: Neurotoxicity in CD-1 mouse assessed as impairment in motor coordination at 64 mg/kg, sc measured up to 3 hrs by rotarod test. It counts as toxicity, organism-based. Further details: dose 64 mg/kg, route subcutaneous. The following applies: in vivo. The procedure, abridged:
as §3

Calls of active or inactive are those of the source.

Turning to `CC(C)Cc1ccc(C(C)C(=O)O)cc1` (configuration not stated), the outcome in the data set on Mus musculus [1] and in the data set on Mus musculus [4] was inactive. Besides, the outcome in the data set with Mus musculus [2] was Active. In addition, the inhibition entry in the data set with Mus musculus [3] was “Active”.
For `NCC(CC(=O)O)c1ccc(Cl)cc1` (configuration not stated) [BACLOFEN], in the data set with Mus musculus [5], the Activity entry is given as “Toxic”.
Take `CC1(C)CC[C@]2(C(=O)O)CC[C@]3(C)C(=CC[C@@H]4[C@@]5(C)C[C@@H](O)[C@H](O)C(C)(C)[C@@H]5CC[C@]43C)[C@@H]2C1` [MASLINIC ACID]: the figures for the Activity entry in the data set on Mus musculus [6] and in the data set with Mus musculus [7] were “Non-toxic” and “Dose-dependent effect”, respectively. Besides, the result in the data set on Mus musculus [8] was Active. Moreover, the result in the data set on Mus musculus [9] was inactive. Further, the inhibition entry in the data set on Mus musculus [10] is “Active”.
With `CC(C)C[C@H](CN)CC(=O)O` [PREGABALIN], the outcome with Mus musculus [11] was Active. In addition, the Activity result with Mus musculus [12] is on record as “Toxic”.

These data come from ChEMBL document CHEMBL2331462, “Antiallodynic and analgesic effects of maslinic acid, a pentacyclic triterpenoid from Olea europaea” (J Nat Prod, 2013).
